Assay results published in ChEMBL document CHEMBL2311539, “3,6-Diamino-4-(2-halophenyl)-2-benzoylthieno[2,3-b]pyridine-5-carbonitriles are selective inhibitors of Plasmodium falciparum glycogen synthase kinase-3” (J Med Chem, 2013).

Key:
[1] = Inhibition of Plasmodium falciparum recombinant GSK-3 by radiometric protein kinase assay
Method in brief: (§1)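 His6-tagged recombinant GSK-3 expressed in E. coli (TOP10/pBAD-Thio-TOPO for P. falciparum and T. gondii, arabinose-induced; BL21(DE3)-pRARE2/pET15 for C. parvum, IPTG at 15 °C), Ni-NTA purified. Assayed with 40 μM GS-1 phosphopeptide, 15 μM γ-33P-ATP in pH 7.5 Tris buffer with MgCl2, EGTA, DTT, heparin, BSA; 30 min, 30 °C; P81 paper, phosphoric acid washes, scintillation counting. DMSO controls; dose-response IC50, triplicate points.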

[2] = Inhibition of pig GSK-3 by radiometric protein kinase assay; design: species or system Sus scrofa
Method in brief: (§2)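 Native affinity-purified porcine GSK-3 in the radiometric assay: 40 μM GS-1 peptide, 15 μM γ-33P-ATP, pH 7.5 Tris/MgCl2/EGTA/DTT/heparin/BSA buffer, 30 min at 30 °C, P81 filter binding and scintillation counting. IC50 from dose-response curves with triplicate points; top concentration 10 or 100 μM.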

[3] = system: Plasmodium falciparum; experiment: Antiplasmodial activity against Plasmodium falciparum after 72 hrs by luciferase reporter gene assay; format: functional, organism-based; conditions: 48 h
Method in brief: (§3)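 NF54:LUC P. falciparum erythrocytic stages (luciferase under hrp2 promoter) at 3% parasitemia, 25% hematocrit; compounds in RPMI-1640 with 1% DMSO, triplicate wells; untreated, DMSO-only and non-luciferase NF54 blank wells. […] Bright-Glo lysis, luminescence read.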

[4] = system: Plasmodium falciparum; experiment: Antiplasmodial activity against Plasmodium falciparum at 15 uM after 72 hrs by luciferase reporter gene assay; format: functional; method in brief: as §3
[5] = Inhibition of Toxoplasma gondii recombinant His6-tagged GSK-3 expressed in Escherichia coli using GS-1 peptide as substrate after 30 mins by scintillation counting analysis in presence of gamma-33P-ATP; format: cell-free; method in brief: as §1
[6] = Inhibition of Plasmodium knowlesi recombinant His6-tagged GSK-3 expressed in Escherichia coli using GS-1 peptide as substrate after 30 mins by scintillation counting analysis in presence of gamma-33P-ATP
Method in brief: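 P. knowlesi GSK3 gene in pBAD-Thio-TOPO, expressed in E. coli TOP10 (ampicillin, 37 °C, 0.02% arabinose for 4 h), Ni-NTA purified. Radiometric assay: 40 μM GS-1 peptide in buffer A pH 7.5 (MgCl2, EGTA, DTT, heparin, BSA) with 15 μM γ-33P-ATP, 30 min at 30 °C. P81 filter binding, scintillation counting. IC50 from triplicate dose-response curves.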

[7] = Inhibition of Plasmodium falciparum recombinant His6-tagged GSK-3 expressed in Escherichia coli using GS-1 peptide as substrate after 30 mins by scintillation counting analysis in presence of gamma-33P-ATP; method in brief: as §1
[8] = biological target: Glycogen synthase kinase-3 beta (Homo sapiens, UniProt P49841); experiment: Inhibition of human Nt-GST-tagged GSK-3beta
Chain of Glycogen synthase kinase-3 beta (P49841 whole entry, canonical isoform): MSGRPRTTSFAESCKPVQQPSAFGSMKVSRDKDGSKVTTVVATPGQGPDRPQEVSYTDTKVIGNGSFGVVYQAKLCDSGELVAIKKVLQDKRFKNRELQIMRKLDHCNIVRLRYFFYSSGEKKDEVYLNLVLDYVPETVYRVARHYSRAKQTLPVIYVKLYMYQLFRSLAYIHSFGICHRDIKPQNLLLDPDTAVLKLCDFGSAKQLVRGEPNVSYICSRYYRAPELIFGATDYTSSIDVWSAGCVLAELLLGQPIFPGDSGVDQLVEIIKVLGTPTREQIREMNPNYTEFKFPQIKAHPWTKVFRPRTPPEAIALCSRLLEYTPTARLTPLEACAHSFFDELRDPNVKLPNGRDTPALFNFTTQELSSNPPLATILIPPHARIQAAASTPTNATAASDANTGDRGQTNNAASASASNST
Method in brief: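 Recombinant human GSK-3 isoform assayed radiometrically: 40 μM GS-1 peptide in buffer A pH 7.5 with 15 μM γ-33P-ATP, 30 min at 30 °C. Read-out by P81 filter binding and scintillation. IC50 from triplicate dose-response curves; top inhibitor concentration 10, 25 or 100 μM.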

[9] = biological target: Glycogen synthase kinase-3 (Sus scrofa, UniProt B2LUN4+I6LNT8); experiment: Inhibition of pig GSK-3alpha/beta; method in brief: as §2
[10] = Inhibition of Leishmania donovani GSK-3
[11] = Inhibition of Trypanosoma brucei GSK-3
[12] = Inhibition of Trypanosoma cruzi GSK-3
[13] = Inhibition of Cryptosporidium parvum recombinant His6-tagged GSK-3 expressed in Escherichia coli using GS-1 peptide as substrate after 30 mins by scintillation counting analysis in presence of gamma-33P-ATP; method in brief: as §1
[14] = in the assay text read “48 hrs” for “72 hrs”

## Cc1ccccc1-c1c(C#N)c(N)nc2sc(C#N)c(N)c12
[1]
  IC50: 0.51 µM
[2]
  IC50: 2 µM

## N#Cc1c(N)nc2sc(C(=O)c3cccc(Cl)c3)c(N)c2c1-c1ccccc1F
[1]
  IC50: 10 µM
[2]
  IC50: > 100 µM

## N#Cc1c(N)nc2sc(C(=O)c3ccc(Cl)cc3)c(N)c2c1-c1ccccc1Br
[1]
  IC50: > 100 µM
[2]
  IC50: > 100 µM

## Nc1c(C(=O)c2ccc(Cl)cc2)sc2nc3c(c(-c4ccccc4I)c12)CCCC3
[1]
  IC50: > 10 µM
[2]
  IC50: > 10 µM

## N#Cc1sc2nc(N)c(C#N)c(-c3ccccc3Br)c2c1N
[1]
  IC50: 0.8 µM
[2]
  IC50: 1.3 µM

## COc1ccccc1-c1c(C#N)c(N)nc2sc(C#N)c(N)c12
[1]
  IC50: > 10 µM
[2]
  IC50: > 10 µM

## COc1ccccc1-c1c(C#N)c(N)nc2sc(C(=O)c3ccc(C(F)(F)F)cc3)c(N)c12
[1]
  IC50: > 10 µM
[2]
  IC50: > 10 µM

## Nc1c(C(=O)c2ccccc2)sc2nc3c(c(-c4ccccc4I)c12)CCCC3
[1]
  IC50: > 10 µM
[2]
  IC50: > 10 µM

## N#Cc1c(N)nc2sc(C(=O)c3ccccc3)c(N)c2c1-c1ccccc1Br
[1]
  IC50: 1.1 µM
[2]
  IC50: > 10 µM

## N#Cc1c(N)nc2sc(C(=O)c3ccc(Cl)c(Cl)c3)c(N)c2c1-c1ccccc1Cl
[1]
  IC50: 2.7 µM
[2]
  IC50: > 10 µM
[3]; [14]
  EC50: 3.7 µM
[4]
  inhibition at 15 µM: 100%

## N#Cc1sc2nc(N)c(C#N)c(-c3ccccc3Cl)c2c1N
[1]
  IC50: 0.13 µM
[2]
  IC50: 0.4 µM

## N#Cc1c(N)nc2sc(C(=O)c3cccc(F)c3)c(N)c2c1-c1ccccc1Cl
[1]
  IC50: > 100 µM
[2]
  IC50: > 100 µM

## COc1ccccc1-c1c(C#N)c(N)nc2sc(C(=O)c3ccccc3Cl)c(N)c12
[1]
  IC50: > 10 µM
[2]
  IC50: > 10 µM

## N#Cc1c(N)nc2sc(C(=O)c3ccc(Cl)cc3)c(N)c2c1-c1ccccc1I
[5]
  IC50: > 100 µM
[6]
  IC50: 15.5 µM
[7]
  IC50: 1.61 µM
[8]
  IC50: > 100 µM
[9]
  IC50: > 100 µM
[10]
  IC50: 80 µM
[11]
  IC50: > 100 µM
[12]
  IC50: > 100 µM
[13]
  IC50: > 100 µM

## N#Cc1c(N)nc2sc(C(=O)Nc3ccc(Cl)cc3)c(N)c2c1-c1ccccc1I
[1]
  IC50: > 10 µM
[2]
  IC50: > 10 µM

## N#Cc1c(N)nc2sc(C(=O)c3ccc(C(F)(F)F)cc3)c(N)c2c1-c1ccccc1I
[1]
  IC50: > 10 µM
[2]
  IC50: > 10 µM

## N#Cc1c(N)nc2sc(C(=O)c3ccccc3)c(N)c2c1-c1ccccc1I
[1]
  IC50: 2.4 µM
[2]
  IC50: > 10 µM

## N#Cc1cccc(C(=O)c2sc3nc(N)c(C#N)c(-c4ccccc4Cl)c3c2N)c1
[5]
  IC50: > 100 µM
[6]
  IC50: 6.5 µM
[7]
  IC50: 0.5 µM
[1]
  IC50: 0.5 µM
[2]
  IC50: > 10 µM
[4]
  inhibition at 15 µM: 30.3%
[9]
  IC50: > 100 µM
[10]
  IC50: 100 µM
[11]
  IC50: > 100 µM
[12]
  IC50: > 100 µM
[13]
  IC50: > 100 µM

## COc1ccc(C(=O)c2sc3nc(N)c(C#N)c(-c4ccccc4I)c3c2N)cc1
[1]
  IC50: 1.7 µM
[2]
  IC50: > 10 µM

## COc1ccccc1-c1c(C#N)c(N)nc2sc(C(=O)c3ccc(Cl)cc3)c(N)c12
[1]
  IC50: > 10 µM
[2]
  IC50: > 10 µM

## N#Cc1c(N)nc2sc(C(=O)Nc3ccc(Cl)cc3)c(N)c2c1-c1ccccc1Cl
[1]
  IC50: > 10 µM
[2]
  IC50: > 10 µM

## N#Cc1c(N)nc2sc(C(=O)c3ccc(Cl)c(Cl)c3)c(N)c2c1-c1ccccc1I
[1]
  IC50: 70 µM
[2]
  IC50: > 100 µM

## N#Cc1c(N)nc2sc(C(=O)c3cccc(C(F)(F)F)c3)c(N)c2c1-c1ccccc1Cl
[1]
  IC50: 2.2 µM
[2]
  IC50: > 10 µM
[3]; [14]
  EC50: 5.6 µM
[4]
  inhibition at 15 µM: 100%

## N#Cc1c(N)nc2sc(C(=O)c3cccc(Cl)c3)c(N)c2c1-c1ccccc1Br
[5]
  IC50: > 100 µM
[6]
  IC50: 1.45 µM
[7]
  IC50: 0.61 µM
[1]
  IC50: 0.61 µM
[2]
  IC50: > 10 µM
[4]
  inhibition at 15 µM: 77.1%
[9]
  IC50: > 100 µM
[10]
  IC50: 44 µM
[11]
  IC50: > 100 µM
[12]
  IC50: > 100 µM
[13]
  IC50: > 100 µM

## N#Cc1sc2nc(N)c(C#N)c(-c3c[nH]c4ccccc34)c2c1N
[1]
  IC50: 1.6 µM
[2]
  IC50: 3.5 µM

## COc1ccccc1-c1c(C#N)c(N)nc2sc(C(=O)c3ccccc3)c(N)c12
[5]
  IC50: > 100 µM
[6]
  IC50: 95 µM
[7]
  IC50: 6 µM
[1]
  IC50: 6 µM
[2]
  IC50: > 100 µM
[8]
  IC50: > 100 µM
[9]
  IC50: > 100 µM
[10]
  IC50: 80 µM
[11]
  IC50: > 100 µM
[12]
  IC50: > 100 µM
[13]
  IC50: > 100 µM

## N#Cc1c(N)nc2sc(C(=O)c3cccc(Br)c3)c(N)c2c1-c1ccccc1Cl
[1]
  IC50: 0.91 µM
[2]
  IC50: > 10 µM
[3]; in the assay text read “after 48 hrs” for “after 72 hrs”
  EC50: 7.5 µM
[4]
  inhibition at 15 µM: 100%

## N#Cc1c(N)nc2sc(C(=O)c3cccc(Cl)c3)c(N)c2c1-c1ccccc1I
[5]
  IC50: > 100 µM
[6]
  IC50: 2.75 µM
[7]
  IC50: 0.91 µM
[1]
  IC50: 0.91 µM
[2]
  IC50: > 10 µM
[4]
  inhibition at 15 µM: 65.4%
[9]
  IC50: > 100 µM
[10]
  IC50: 70 µM
[11]
  IC50: > 100 µM
[12]
  IC50: > 100 µM
[13]
  IC50: > 100 µM

## N#Cc1c(N)nc2sc(C(=O)Nc3ccc(Cl)cc3)c(N)c2c1-c1ccccc1Br
[1]
  IC50: > 10 µM
[2]
  IC50: > 10 µM

## COc1ccccc1-c1c(C#N)c(N)nc2sc(C(=O)c3ccc(C#N)cc3)c(N)c12
[1]
  IC50: > 10 µM
[2]
  IC50: > 10 µM

## N#Cc1c(N)nc2sc(C(=O)c3cccc(Cl)c3)c(N)c2c1-c1cccs1
[1]
  IC50: > 10 µM
[2]
  IC50: > 10 µM

## N#Cc1c(N)nc2sc(C(=O)c3ccc(Cl)cc3)c(N)c2c1-c1ccccc1
[1]
  IC50: > 100 µM
[2]
  IC50: > 100 µM

## N#Cc1sc2nc(N)c(C#N)c(-c3ccccc3I)c2c1N
[1]
  IC50: > 10 µM
[2]
  IC50: > 10 µM

## COc1ccccc1-c1c(C#N)c(N)nc2sc(C(=O)c3ccc(C)cc3)c(N)c12
[1]
  IC50: > 10 µM
[2]
  IC50: > 10 µM

## N#Cc1sc2nc(N)c(C#N)c(-c3cccs3)c2c1N
[1]
  IC50: 0.18 µM
[2]
  IC50: 2.3 µM

## COc1ccccc1-c1c(C#N)c(N)nc2sc(C(=O)c3cccc(Cl)c3)c(N)c12
[1]
  IC50: 8.5 µM
[2]
  IC50: > 10 µM

## COc1ccc(C(=O)c2sc3nc(N)c(C#N)c(-c4ccccc4OC)c3c2N)cc1
[1]
  IC50: > 10 µM
[2]
  IC50: > 10 µM

## Cc1ccc(C(=O)c2sc3nc(N)c(C#N)c(-c4ccccc4I)c3c2N)cc1
[1]
  IC50: 3.2 µM
[2]
  IC50: > 10 µM

## N#Cc1c(N)nc2sc(C(=O)c3ccccc3Cl)c(N)c2c1-c1ccccc1I
[1]
  IC50: > 10 µM
[2]
  IC50: > 10 µM

## N#Cc1c(N)nc2sc(C(=O)c3ccc(Cl)c(Cl)c3)c(N)c2c1-c1ccccc1Br
[1]
  IC50: 3.8 µM
[2]
  IC50: > 10 µM

## COc1cccc(C(=O)c2sc3nc(N)c(C#N)c(-c4ccccc4Cl)c3c2N)c1
[1]
  IC50: 1.7 µM
[2]
  IC50: > 10 µM
[4]
  inhibition at 15 µM: 63.5%

## CCOc1ccccc1-c1c(C#N)c(N)nc2sc(C#N)c(N)c12
[1]
  IC50: > 10 µM
[2]
  IC50: > 10 µM

## CCOc1ccccc1-c1c(C#N)c(N)nc2sc(C(=O)c3ccc(Cl)cc3)c(N)c12
[1]
  IC50: > 10 µM
[2]
  IC50: > 10 µM
